Experimental data from ChEMBL document CHEMBL1806465, “Synthesis and biological evaluation of 4-nitro-substituted 1,3-diaryltriazenes as a novel class of potent antitumor agents” (Eur J Med Chem, 2011).
Active and inactive are the calls of the source. The rule behind the calls is not given here.

Assays:
[1] = system: HEp-2; test: Cytotoxicity against human Hep2 cells after 72 hrs by MTT assay; type: functional, cell-based; settings: HEp-2, 72 h
Procedure, shortened: (§1)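 MTT assay: 3000 cells/well seeded, compound added next day, each concentration in quadruplicate, 72 h at 37 °C; medium replaced with 20 µg MTT/well for 4 h, formazan dissolved in DMSO, OD 545 nm. […] Fibroblasts: normal skin fibroblasts from donor, DMEM/10% FBS, used at 32 and 36 population doublings.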

[2] = system: SW-620; test: Cytotoxicity against human SW620 cells after 72 hrs by MTT assay; type: functional, cell-based; settings: SW-620, 72 h; procedure, shortened: as §1
[3] = system: RT-112; test: Cytotoxicity against human RT112 cells after 72 hrs by MTT assay; type: functional, cell-based; settings: RT-112, 72 h; procedure, shortened: as §1
[4] = Cytotoxicity against human Fibroblast cells after 72 hrs by MTT assay; type: cell-based; procedure, shortened: as §1
[5] = Therapeutic index, ratio IC50 for human Hep2 cells to IC50 for normal human fibroblasts; type: cell-based, HEp-2; settings: Hep2 cells versus normal human fibroblasts, read-out: Ratio IC50
Procedure, shortened: (§2)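 IC50 values came from an MTT assay. Cells were seeded at 3000 per well and dosed the next day, with each concentration in quadruplicate. After 72 h at 37 °C, MTT (20 µg/well) was added for 4 h; formazan was dissolved in DMSO and read at 545 nm. Each experiment was done three times. Normal skin fibroblasts were used at 32 and 36 population doublings. T.I. = tumor-cell IC50 / fibroblast IC50.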

[6] = Therapeutic index, ratio IC50 for human SW620 cells to IC50 for normal human fibroblasts; type: cell-based, SW-620; settings: SW620 cells versus normal human fibroblasts, read-out: Ratio IC50; procedure, shortened: as §2
[7] = system: HeLa; test: Cell cycle arrest in human HeLa cells assessed as accumulation at G0/G1 phase at 0.78 uM after 24 hrs by propidium iodide staining -based flow cytometry (reference value: 60.6 %); type: functional
Procedure, shortened: (§3)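 HeLa seeded at 100 000 cells/well, treated next day with 0.78, 7 or 21 µM for 24, 48 or 72 h. Adherent plus floating cells collected, PBS-washed, fixed overnight in 70% ethanol at −20 °C, RNase A 30 µg/ml 1 h RT, propidium iodide 16.7 µg/ml 30 min dark; DNA content by flow cytometry, phase percentages including subG1 reported.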

[8] = system: HeLa; test: Cell cycle arrest in human HeLa cells assessed as accumulation at G0/G1 phase at 21 uM after 24 hrs by propidium iodide staining -based flow cytometry (reference value: 60.6 %); type: functional; procedure, shortened: as §3
[9] = system: HeLa; test: Cell cycle arrest in human HeLa cells assessed as accumulation at S phase at 21 uM after 24 hrs by propidium iodide staining -based flow cytometry(reference value: 27.7 %); type: functional; procedure, shortened: as §3
[10] = system: HeLa; test: Cell cycle arrest in human HeLa cells assessed as accumulation at G2/M phase at 0.78 uM after 24 hrs by propidium iodide staining -based flow cytometry (reference value: 11.7 %); type: functional; procedure, shortened: as §3
[11] = system: HeLa; test: Cell cycle arrest in human HeLa cells assessed as accumulation at G2/M phase at 7 uM after 24 hrs by propidium iodide staining -based flow cytometry (reference value: 11.7 %); type: functional; procedure, shortened: as §3
[12] = system: HeLa; test: Cell cycle arrest in human HeLa cells assessed as accumulation at subG1 phase at 0.78 uM after 24 hrs by propidium iodide staining -based flow cytometry (reference value: 9.4 %); type: functional; procedure, shortened: as §3
[13] = system: HeLa; test: Cell cycle arrest in human HeLa cells assessed as accumulation at G0/G1 phase at 0.78 uM after 48 hrs by propidium iodide staining -based flow cytometry (reference value: 63.8 %); type: functional; procedure, shortened: as §3
[14] = system: HeLa; test: Cell cycle arrest in human HeLa cells assessed as accumulation at S phase at 7 uM after 48 hrs by propidium iodide staining -based flow cytometry (reference value: 26.3 %); type: functional; procedure, shortened: as §3
[15] = system: HeLa; test: Cell cycle arrest in human HeLa cells assessed as accumulation at S phase at 21 uM after 48 hrs by propidium iodide staining -based flow cytometry (reference value: 26.3 %); type: functional; procedure, shortened: as §3
[16] = system: HeLa; test: Cell cycle arrest in human HeLa cells assessed as accumulation at G2/M phase at 0.78 uM after 48 hrs by propidium iodide staining -based flow cytometry (reference value: 9.9 %); type: functional; procedure, shortened: as §3
[17] = system: HeLa; test: Cell cycle arrest in human HeLa cells assessed as accumulation at G2/M phase at 21 uM after 48 hrs by propidium iodide staining -based flow cytometry (reference value: 9.9 %); type: functional; procedure, shortened: as §3
[18] = system: HeLa; test: Cell cycle arrest in human HeLa cells assessed as accumulation at subG1 phase at 0.78 uM after 48 hrs by propidium iodide staining -based flow cytometry (reference value: 8.5 %); type: functional; procedure, shortened: as §3
[19] = system: HeLa; test: Cell cycle arrest in human HeLa cells assessed as accumulation at subG1 phase at 7 uM after 48 hrs by propidium iodide staining -based flow cytometry (reference value: 8.5 %); type: functional; procedure, shortened: as §3
[20] = system: HeLa; test: Cell cycle arrest in human HeLa cells assessed as accumulation at G0/G1 phase at 0.78 uM after 72 hrs by propidium iodide staining -based flow cytometry (reference value: 66.9 %); type: functional; procedure, shortened: as §3
[21] = system: HeLa; test: Cell cycle arrest in human HeLa cells assessed as accumulation at G0/G1 phase at 7 uM after 72 hrs by propidium iodide staining -based flow cytometry (reference value: 66.9 %); type: functional; procedure, shortened: as §3
[22] = system: HeLa; test: Cell cycle arrest in human HeLa cells assessed as accumulation at G0/G1 phase at 21 uM after 72 hrs by propidium iodide staining -based flow cytometry (reference value: 66.9 %); type: functional; procedure, shortened: as §3
[23] = system: HeLa; test: Cell cycle arrest in human HeLa cells assessed as accumulation at S phase at 7 uM after 72 hrs by propidium iodide staining -based flow cytometry (reference value: 23.5 %); type: functional; procedure, shortened: as §3
[24] = system: HeLa; test: Cell cycle arrest in human HeLa cells assessed as accumulation at G2/M phase at 21 uM after 72 hrs by propidium iodide staining -based flow cytometry (reference value: 9.7 %); type: functional; procedure, shortened: as §3
[25] = system: HeLa; test: Cell cycle arrest in human HeLa cells assessed as accumulation at subG1 phase at 7 uM after 72 hrs by propidium iodide staining -based flow cytometry (reference value: 7.2 %); type: functional; procedure, shortened: as §3
[26] = system: HeLa; test: Induction of reactive oxygen species generation in human HeLa cells after 8 hrs by FACS analysis; type: functional, cell-based
Procedure, shortened: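 Logarithmically growing HeLa cells were preloaded with 10 µM CM-H2DCFDA for 1 h. They were then exposed to 7, 20 or 40 µM for 8 h, or to 7 µM for 2, 4 or 6 h. Cells were trypsinized, fixed in cold 80% methanol, resuspended in PBS and read for fluorescence by flow cytometry. The positive control was 0.01% H2O2 for 30 min.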

[27] = system: HeLa; test: Cell cycle arrest in human HeLa cells assessed as accumulation at subG1 phase after 24 to 72 hrs by propidium iodide staining -based flow cytometry; type: functional; procedure, shortened: as §3
[28] = system: HeLa; test: Induction of apoptotis in human HeLa cells assessed as cleavage of procaspase 8 at 7 uM after 48 hrs by Western blot analysis; type: functional, cell-based
Procedure, shortened: (§4)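 HeLa cells were treated for 48 h at 7 µM and analysed by Western blot (10% SDS gels, nitrocellulose, HRP secondary, ECL, ERK2 loading control) for cleavage of apoptotic proteins. Antibodies: anti-PARP 1:4000; anti-caspase-3 and anti-caspase-8 1:1000; rabbit polyclonal anti-caspase-9 1:1000.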

[29] = system: HeLa; test: Induction of apoptotis in human HeLa cells assessed as cleavage of procaspase 3 at 7 uM after 48 hrs by Western blot analysis; type: functional, cell-based; procedure, shortened: as §4
[30] = system: HeLa; test: Induction of ER stress in human HeLa cells assessed as expression of CHOP and Grp78

For CC(=O)N(/N=N/c1ccc([N+](=O)[O-])cc1Cl)c1ccc([N+](=O)[O-])cc1Cl, the IC50 [1] was 0.62 µM, the IC50 [2] was 0.45 µM and the IC50 [3] was 7.2 µM. The IC50 [4] was 14 µM, the selectivity ratio [5] was 0.044 and the selectivity ratio [6] was 0.032. It also gave an Activity [7] of 74.4%, an Activity [8] of 69.3% and an Activity [9] of 20.2%. The Activity [10] was 10.5%, the Activity [11] was 10% and the Activity [12] was 8.7%. For the same compound, the Activity [13] was 74.5%, the Activity [14] was 14.2% and the Activity [15] was 15.2%. It also gave an Activity [16] of 7%, an Activity [17] of 11.9% and an Activity [18] of 15.8%. The Activity [19] was 23.8%, the Activity [20] was 59.1% and the Activity [21] was 77.1%. The Activity [22] was 79%, the Activity [23] was 15.2% and the Activity [24] was 8.4%. The Activity [25] was 33%, the Activity [26] was “Dose-dependent effect” and the Activity [27] was “Dose-dependent effect”. The Activity [28] was “Active”, the Activity [29] was “Active” and the Activity [30] was “Active”.
